The list is not random: actives were taken first. Their share in the collection is about 1.1%.
procasp3 activ: activators of human procaspase-3; 330,000 tested, 0.11% active; activation, % at 8.5 µM; P42574; recombinant procaspase-3 D3A, Ac-DEVD-pNA absorbance 405 nm; AID 463141;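 active = activation above the mean of all tested compounds plus 3 SD, cut at about 21% in these data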
Target sequence (P42574 whole entry D9A/D28A/D175A): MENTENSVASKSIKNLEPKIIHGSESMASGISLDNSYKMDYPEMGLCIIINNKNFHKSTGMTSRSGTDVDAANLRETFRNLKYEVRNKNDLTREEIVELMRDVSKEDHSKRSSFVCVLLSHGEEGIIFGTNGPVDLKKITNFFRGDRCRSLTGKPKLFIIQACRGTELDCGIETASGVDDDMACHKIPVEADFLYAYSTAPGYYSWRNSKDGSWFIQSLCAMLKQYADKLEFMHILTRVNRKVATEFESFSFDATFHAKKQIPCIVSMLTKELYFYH
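Assay system: Procaspase-3 D3A mutant, all three cleavage aspartates alanine. Buffer or medium: Zinc-free HEPES saline buffer with Triton X-100. Times: 1 h compound preincubation, 2 h substrate hydrolysis at 25 °C. Measured by: 405 nm absorbance of p-nitroaniline, reads at 0 and 120 min. Read-out basis: percent activation relative to control range. Replicates: singlicate.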
aDG glyco up: alpha-DG glycosylation activation; Pro5-aDG cells, alpha-DG glycosylation AlphaScreen (IIH6); 0% Pro5, 100% B10-LARGE cell signal; activation, % at 10 µM; 360,000 tested, 0.22% active; AID 624168;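 active = activation of at least 8% versus controls, or a plate z-score of at least 8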;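 also: Pro5 are CHO cells carrying HIG-tagged alpha-DG that lacks glycosylation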
CaV13 ICDI inh: Disruptors of the CACNA1D IQ motif to Ca2+-dependent inactivation inhibitor domain association, primary screening, Förster resonance energy transfer in intact living …; inhibition, % at 12.3 µM; 340,000 tested, 0.098% active; HEK cells, CFP/YFP FRET ICDI-IQ, plate reader, 10 min; percent FRET-ratio fall versus neutral wells;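 active = mean replicate inhibition of at least 30% and at least 1% of replicates passing that level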
GRK2 inh: inhibitors of human GRK2 displacing RNA aptamer | P25098 | bead flow cytometry, FAM-aptamer displacement from GRK2 | inhibition of aptamer binding, % at 10 µM | 330,000 tested, 0.59% active;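 active = inhibition of aptamer binding above 40%, roughly 3 SD of noise, on plates passing a quality check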;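 also: median bead fluorescence of bound FAM aptamer so fluorescent compounds give negative values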
T cell modulator: T cell immune modulation candidate; 2C CD8+ T cell-vesicle binding, flow cytometry; hits give low values; response (vesicle binding), % at 7 µM; 330,000 tested, 0.068% active; AID 2052;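 active = response, share of CD8 T cells binding vesicles, and their 90th percentile fluorescence all below set limits, cut at about 80% in these data, passing the limit was not always enough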;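 also: values below 100% mean blocked vesicle binding to the CD8+ T cells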
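Assay system – 2C mouse CD8+ T cells · Also added – QL9-loaded Drosophila micro-vesicles · Timing – Cell–vesicle co-incubation 1.5 h at 37 °C, staining 20 min on ice · Signal – flow cytometry of vesicle-bound cells · Measure – percent CD8+ FL2 mean versus row control · Controls – Peptide-free naked vesicles (low) and QL9 vesicles with 0.7% DMSO vehicle (high)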
procasp7 counter: counter-screen: procaspase-7 (human) activation; recombinant procaspase-7, Ac-DEVD-pNA absorbance 405 nm; D23A/D198A/D206A triple mutant, cannot self-cleave; scale: DMSO 0, 5 µM enzyme 100; activation, % at 8.5 µM; AID 463210; 330,000 tested, 0.093% active; P55210;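 active = percent activation above the screen-wide mean plus 3 SD, cut at about 25% in these data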
Target sequence (P55210 whole entry D23A/D198A/D206A): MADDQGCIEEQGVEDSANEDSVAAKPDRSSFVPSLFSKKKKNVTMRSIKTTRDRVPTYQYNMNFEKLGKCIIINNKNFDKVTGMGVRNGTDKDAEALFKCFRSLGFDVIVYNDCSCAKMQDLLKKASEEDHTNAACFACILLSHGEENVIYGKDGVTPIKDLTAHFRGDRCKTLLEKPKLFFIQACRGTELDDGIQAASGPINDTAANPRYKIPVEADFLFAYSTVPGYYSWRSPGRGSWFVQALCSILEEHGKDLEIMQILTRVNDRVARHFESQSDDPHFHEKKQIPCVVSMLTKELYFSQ
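Test system: Procaspase-7 triple mutant (PC-7 D3A). Also added: Ac-DEVD-pNA substrate, 400 µM as added. Schedule: 1 h enzyme–compound preincubation and 2 h substrate reaction, both 25 °C. Signal: p-Nitroaniline absorbance at 405 nm, read at 0 and 120 min. Control set: low DMSO alone, high DMSO plus 5 µM PC-7.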
GRK2 inh confirm: human GRK2 inhibition confirmation, cherry pick 1; shares compounds with GRK2 inh; bead-bound GRK2, FAM-aptamer displacement, flow cytometry; aptamer displacement, % at 10 µM; 2,000 tested, 4% active; AID 504451;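 active = aptamer displacement above 40%, near three times the noise of non-fluorescent compounds, on plates passing quality checks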;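 also: negative values mostly reflect intrinsic compound fluorescence rather than true enhancement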
Aptamer quench 1: quenches fluorescent RNA aptamer, GRK2 hit artifact; shares compounds with GRK2 inh; Fluorescent RNA aptamer beads, quenching, flow cytometry; hits give high values; fluorescence change (kMESF span), kMESF (concentration not given with the values); 110 tested, under 10 active;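 active = compounds whose bead fluorescence drops by more than 37 kMESF across the dose range, marking them as dye quenchers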
FAM quench CP1: aptamer fluorescence quenching in GRK2 counter-screen; shares compounds with GRK2 inh; 2,000 tested, under 10 active; Carboxyfluorescein RNA aptamer on beads, flow cytometry quenching; hits give low values; fluorescence response (% of DMSO), % at 10 µM;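 active = compounds that quench the bead-bound fluorescent RNA probe, cutting fluorescence to under half of the solvent control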;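 also: counterscreen run without GRK2 so only probe quenching by compound is measured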
GRK2 confirm 2: human GRK2 inhibition confirmation, cherry pick 2; shares compounds with GRK2 inh; bead-bound GRK2, FAM-aptamer displacement, flow cytometry; inhibition of aptamer binding, % at 10 µM; 360 tested, under 10 active; AID 504782;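 active = inhibition of aptamer binding above 40%, about triple the noise seen with nonglowing compounds, on plates passing quality control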;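 also: negative values mostly come from compounds that fluoresce themselves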
FAM quench CP2: aptamer fluorescence quenching in GRK2 counter-screen. 360 tested, under 10 active. carboxyfluorescein RNA aptamer beads, flow cytometry quenching; hits give low values. AID 588494. fluorescence response vs DMSO, % at 10 µM. shares compounds with GRK2 inh;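 active = response vs DMSO under 50%, meaning signal dropped by over half, treated as fluorescence quencher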;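 also: labelled aptamer on streptavidin beads without GRK2 as a quench counter-screen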
FAM quench PS1: quenches fluorescent RNA aptamer, GRK2 hit artifact | Bead-bound FAM RNA aptamer fluorescence quenching, flow cytometry; hits give low values | 35 tested, under 10 active | fluorescence ratio to DMSO, % at 11.1 µM | shares compounds with GRK2 inh;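 active = compounds that dim the fluorescent label, raw bead signal shifting by over 33 units between lowest and highest dose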
Each line names hits and unclear results; the compound was inactive in the other large screens (follow-up assays come after a bar, where shown).

O=C(CC1SC(N2CCCC2)=NC1=O)Nc1ccc(C(=O)NCc2ccc(F)cc2)cc1 (stereo not drawn)	none (no result: procasp3 activ, GRK2 inh, T cell modulator, procasp7 counter)
C=CCNC(=O)/C(=C/c1cccc([N+](=O)[O-])c1)NC(=O)c1ccccc1	GRK2 inh 46 | GRK2 inh confirm inactive | FAM quench CP1 inactive
N#CC(c1ccccc1O)N1N=C(c2ccccc2)CC1c1ccccc1 (stereo not drawn)	GRK2 inh 46 | GRK2 inh confirm inactive | FAM quench CP1 39
Cc1ccc(C)n1-c1cc([N+](=O)[O-])ccc1-n1ccnc1	none
CCCCCCCCN1C(=O)[C@H](CC(=O)N2CCSCC2)C[C@@]2(C(=O)OC)CC(C)(C)CC=C12	none (no result: procasp3 activ, GRK2 inh, T cell modulator, procasp7 counter)
COC(=O)c1ccc(Oc2ccc3nncn3n2)cc1	GRK2 inh 49 | GRK2 inh confirm inactive | FAM quench CP1 inactive
CN(C)C(=O)c1nc2ccc(Cl)cn2c1CNCc1ccccc1OC(F)(F)F	none
CCC(=O)c1c[nH]c(C(=O)N2CCOCC2)c1	GRK2 inh 100 (no result: CaV13 ICDI inh) | GRK2 confirm 2 inactive | FAM quench CP2 inactive
O=C(CCNC(=O)c1ccc(Cl)cc1)Nc1ncccc1O	GRK2 inh 77 (no result: CaV13 ICDI inh) | GRK2 confirm 2 inactive | FAM quench CP2 inactive
OCC1CCCN(c2nc(CN3CCCCC3)nc3scc(-c4ccccc4)c23)C1 (stereo not drawn)	none | GRK2 inh confirm inactive | FAM quench CP1 inactive
O=C1[C@@H]2Cc3c([nH]c4ccccc34)C(c3ccccc3)N2C(=O)CN1C1CCN(Cc2ccccc2)CC1 (stereo partly drawn)	none | GRK2 inh confirm inactive | FAM quench CP1 inactive
Cc1oc2c(c1C(=O)O)C(=O)c1ccccc1C2=O	none
COc1cccc(CN2CCN(Cc3cccc(Br)c3)CC2)c1OC	GRK2 inh 55 | GRK2 inh confirm inactive | FAM quench CP1 inactive
COc1cc2oc3cc(C#Cc4ccc(N)cc4)ccc3c(=O)c2cc1OC	GRK2 inh 70 | GRK2 inh confirm inactive | FAM quench CP1 inactive
Cc1ccc(CN2CCN(CCC(C)C)C(CCO)C2)s1 (stereo not drawn)	none
Cc1ccc(-c2c(C#N)c(N)n(-c3ccc(C)cc3)c(=O)c2C#N)cc1	GRK2 inh 42 (no result: CaV13 ICDI inh) | GRK2 inh confirm inactive | FAM quench CP1 inactive
O=C(NCc1cccnc1)C1CCCN(Cc2cnn(-c3ccccc3)c2-n2cccc2)C1 (stereo not drawn)	none | GRK2 inh confirm inactive | FAM quench CP1 inactive
CCOC(=O)c1c(C)[nH]c(C(=O)COC(=O)COc2ccc(OC)cc2)c1C	GRK2 inh 70 | GRK2 inh confirm inactive | FAM quench CP1 inactive
NC(=O)[C@@H]1CCCNc2c(I)cc([N+](=O)[O-])cc2C(=O)N[C@@H](CCC(=O)O)C(=O)N[C@@H](CO)C(=O)N1	GRK2 inh 88 (no result: CaV13 ICDI inh) | GRK2 inh confirm inactive | FAM quench CP1 inactive
COCCN(C(=O)c1cc(-c2ccccc2Cl)nc2ccccc12)c1c(N)n(CC(C)C)c(=O)[nH]c1=O	none (no result: procasp3 activ, GRK2 inh, T cell modulator, procasp7 counter)
CC(=O)Nc1ccc(S(=O)(=O)N2C(=O)c3cccc4cccc2c34)cc1	none (no result: aDG glyco up)
COc1ccc(C(=O)NCC(C)(C)SCc2c(C)cc(C)cc2C)cc1	GRK2 inh 50 | GRK2 inh confirm inactive | FAM quench CP1 inactive
COc1ccc(-c2cc(=O)c3cccc(CC(=O)O)c3o2)cc1	none (no result: procasp3 activ, aDG glyco up, GRK2 inh, T cell modulator, procasp7 counter)
O=C(O)c1ccc(CS(=O)(=O)c2cccc(C(F)(F)F)c2)o1	none | GRK2 confirm 2 inactive | FAM quench CP2 inactive
O=c1c2ccccc2cnn1Cc1n[nH]c(=S)n1-c1ccccc1	none
Cc1ccc(S(=O)(=O)N2CCOCC2)cc1NC(=O)COC(=O)/C=C/c1ccco1	GRK2 inh 63 | GRK2 inh confirm inactive | FAM quench CP1 inactive
O=C(NCc1ccccn1)C1CCCN(Cc2cnn(-c3ccccc3)c2-n2cccc2)C1 (stereo not drawn)	none (no result: CaV13 ICDI inh) | GRK2 inh confirm inactive | FAM quench CP1 inactive
OCC1CCCN(c2ncnc3scc(-c4ccccc4)c23)C1 (stereo not drawn)	none
COc1ccc(NC(=O)CCS(=O)(=O)c2ccc(Br)s2)cc1	GRK2 inh 87 | GRK2 inh confirm 43 | Aptamer quench 1 inactive | FAM quench CP1 inactive | FAM quench PS1 inactive
CCC(=O)Nc1ccc(C(=O)NNC(=O)CCCCC(=O)NNC(=O)c2ccc(NC(=O)CC)cc2)cc1	none (no result: procasp3 activ, GRK2 inh, T cell modulator, procasp7 counter)
CC(C)C1Nc2c(O)cc(Cl)c([N+](=O)[O-])c2C2C=CCC21 (stereo not drawn)	none (no result: procasp3 activ, GRK2 inh, T cell modulator, procasp7 counter)
COCCN(C(=O)c1ccccc1Oc1ccccc1)c1c(N)n(CC(C)C)c(=O)[nH]c1=O	GRK2 inh 41 | GRK2 inh confirm inactive | FAM quench CP1 inactive
COc1ccc(-c2ncncc2-c2csc(C)n2)c(O)c1OC	none
CCCCNC(=O)C1c2ccccc2OCC(=O)N1CC(F)(F)F (stereo not drawn)	none (no result: procasp3 activ, GRK2 inh, T cell modulator, procasp7 counter)
Cc1csc(NC(=O)C2CCCCN2S(=O)(=O)c2ccccc2)n1 (stereo not drawn)	GRK2 inh 95 | GRK2 inh confirm inactive | FAM quench CP1 inactive
O=C(OCc1nnc(-c2ccccc2)o1)C1CC(=O)N(CCc2ccccc2)C1 (stereo not drawn)	none | GRK2 inh confirm inactive | FAM quench CP1 inactive
Cc1[nH][nH]c(=O)c1C(c1ccc(-c2cccc(C(=O)O)c2)o1)c1c(C)[nH][nH]c1=O	GRK2 inh 42 | GRK2 confirm 2 inactive | FAM quench CP2 inactive

Compound activity from PubChem BioAssay.
